Assay results: ChEMBL document CHEMBL4270660, “Design, synthesis, and systematic evaluation of 4-arylpiperazine- and 4-benzylpiperidine napthyl ethers as inhibitors of monoamine neurotransmitters reuptake” (Bioorg Med Chem, 2018)
Activity calls are given as the source filed them. No cut-off for these calls is given here.

Key:
[1] = molecular target: T1, Sodium-dependent serotonin transporter (Homo sapiens, UniProt P31645); assay: Inhibition of [3H]serotonin uptake at human SERT expressed in HEK293 cells after 15 to 20 mins by microbeta scintillation counting method; assay type: cell-based
Target sequence in this assay (P31645 whole entry): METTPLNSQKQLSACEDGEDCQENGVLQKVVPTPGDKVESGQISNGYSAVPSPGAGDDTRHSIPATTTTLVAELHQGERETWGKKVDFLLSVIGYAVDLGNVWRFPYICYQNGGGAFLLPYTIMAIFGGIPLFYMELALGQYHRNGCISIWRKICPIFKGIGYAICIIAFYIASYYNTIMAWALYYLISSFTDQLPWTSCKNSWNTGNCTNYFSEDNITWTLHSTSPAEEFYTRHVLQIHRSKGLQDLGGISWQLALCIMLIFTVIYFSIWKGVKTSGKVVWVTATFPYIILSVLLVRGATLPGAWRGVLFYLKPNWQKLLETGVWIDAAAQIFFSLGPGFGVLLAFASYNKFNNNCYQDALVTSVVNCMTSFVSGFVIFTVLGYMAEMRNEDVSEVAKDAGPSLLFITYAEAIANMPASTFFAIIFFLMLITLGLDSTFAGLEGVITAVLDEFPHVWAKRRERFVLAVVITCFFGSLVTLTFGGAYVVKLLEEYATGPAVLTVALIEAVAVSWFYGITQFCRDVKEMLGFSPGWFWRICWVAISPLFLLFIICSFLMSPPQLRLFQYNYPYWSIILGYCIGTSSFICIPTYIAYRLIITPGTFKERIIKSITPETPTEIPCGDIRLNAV

[2] = molecular target: T2, Sodium-dependent noradrenaline transporter (Homo sapiens, UniProt P23975); assay: Inhibition of [3H]norepinephrine uptake at human NET expressed in HEK293 cells at 10 uM after 15 to 20 mins by microbeta scintillation counting method; assay type: cell-based
In short: (§1)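 HEK-293 cells transfected with the human transporter (DAT or NET) were given the radiolabeled substrate, [³H]-DA for DAT or [³H]-NE for NET, at 20 nM in the assay. Uptake was measured by liquid scintillation counting. Reference inhibitors were venlafaxine HCl, bupropion and GBR12909. Single-concentration lines are percent reuptake inhibition at the stated concentration.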

[3] = molecular target: T1, Sodium-dependent serotonin transporter; conditions: HEK293, at 1 µM
Target sequence in this assay (P31645 whole entry, looked up): as the sequence (P31645 whole entry) above

[4] = molecular target: T3, Sodium-dependent dopamine transporter (Homo sapiens, UniProt Q01959); assay: Inhibition of [3H]dopamine uptake at DAT (unknown origin)
In short: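 HEK-293 cells transfected with human dopamine transporter (hDAT). Uptake of [³H]-DA at 20 nM, measured by liquid scintillation counting. Test compounds screened as % reuptake inhibition at 1 µM and 10 µM, and IC50 values determined.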

[5] = molecular target: T2, Sodium-dependent noradrenaline transporter; assay: Inhibition of [3H]norepinephrine uptake at NET (unknown origin)
In short: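 HEK-293 cells transfected with human norepinephrine transporter (hNET). [³H]-NE at 20 nM as substrate, with uptake read by liquid scintillation counting. Reuptake inhibition recorded at 1 µM and 10 µM test compound, and IC50 derived.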

[6] = molecular target: T1, Sodium-dependent serotonin transporter; assay: Inhibition of [3H]serotonin uptake at SERT (unknown origin)
In short: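 Human serotonin transporter (hSERT) expressed by transfection in HEK-293 cells. [³H]-5-HT at 20 nM, with uptake radioactivity counted by liquid scintillation. Percent reuptake inhibition measured at 1 µM and 10 µM, plus IC50 determination.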
Target sequence in this assay (P31645 whole entry): as above

[7] = molecular target: T2, Sodium-dependent noradrenaline transporter; assay: Inhibition of [3H]norepinephrine uptake at human NET expressed in HEK293 cells after 15 to 20 mins by microbeta scintillation counting method; assay type: cell-based
In short: as §1, with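 “counting.” for “counting. Reference inhibitors were venlafaxine HCl, bupropion and GBR12909.”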

[8] = molecular target: T3, Sodium-dependent dopamine transporter; assay: Inhibition of [3H]dopamine uptake at human DAT expressed in HEK293 cells at 1 uM after 15 to 20 mins by microbeta scintillation counting method; assay type: cell-based; in short: as §1
[9] = molecular target: T2, Sodium-dependent noradrenaline transporter; conditions: HEK293, 1 uM
[10] = molecular target: T3, Sodium-dependent dopamine transporter; assay: Inhibition of [3H]dopamine uptake at human DAT expressed in HEK293 cells after 15 to 20 mins by microbeta scintillation counting method; assay type: cell-based; in short: as §1

T2 sequence (P23975 whole entry): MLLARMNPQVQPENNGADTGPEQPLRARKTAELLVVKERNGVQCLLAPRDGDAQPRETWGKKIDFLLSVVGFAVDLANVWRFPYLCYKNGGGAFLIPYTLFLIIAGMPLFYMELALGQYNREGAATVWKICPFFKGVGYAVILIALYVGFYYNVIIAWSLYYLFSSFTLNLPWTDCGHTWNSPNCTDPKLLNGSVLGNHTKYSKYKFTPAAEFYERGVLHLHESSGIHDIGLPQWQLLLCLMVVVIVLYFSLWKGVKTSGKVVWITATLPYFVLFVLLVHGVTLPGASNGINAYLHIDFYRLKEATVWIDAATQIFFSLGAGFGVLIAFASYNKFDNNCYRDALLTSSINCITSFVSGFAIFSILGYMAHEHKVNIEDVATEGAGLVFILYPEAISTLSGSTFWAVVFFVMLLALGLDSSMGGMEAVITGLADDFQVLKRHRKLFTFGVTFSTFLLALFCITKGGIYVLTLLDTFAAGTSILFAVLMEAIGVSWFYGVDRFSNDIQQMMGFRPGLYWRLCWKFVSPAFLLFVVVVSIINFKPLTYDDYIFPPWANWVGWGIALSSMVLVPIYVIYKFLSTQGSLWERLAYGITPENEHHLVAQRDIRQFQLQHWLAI
T3 sequence (Q01959 whole entry): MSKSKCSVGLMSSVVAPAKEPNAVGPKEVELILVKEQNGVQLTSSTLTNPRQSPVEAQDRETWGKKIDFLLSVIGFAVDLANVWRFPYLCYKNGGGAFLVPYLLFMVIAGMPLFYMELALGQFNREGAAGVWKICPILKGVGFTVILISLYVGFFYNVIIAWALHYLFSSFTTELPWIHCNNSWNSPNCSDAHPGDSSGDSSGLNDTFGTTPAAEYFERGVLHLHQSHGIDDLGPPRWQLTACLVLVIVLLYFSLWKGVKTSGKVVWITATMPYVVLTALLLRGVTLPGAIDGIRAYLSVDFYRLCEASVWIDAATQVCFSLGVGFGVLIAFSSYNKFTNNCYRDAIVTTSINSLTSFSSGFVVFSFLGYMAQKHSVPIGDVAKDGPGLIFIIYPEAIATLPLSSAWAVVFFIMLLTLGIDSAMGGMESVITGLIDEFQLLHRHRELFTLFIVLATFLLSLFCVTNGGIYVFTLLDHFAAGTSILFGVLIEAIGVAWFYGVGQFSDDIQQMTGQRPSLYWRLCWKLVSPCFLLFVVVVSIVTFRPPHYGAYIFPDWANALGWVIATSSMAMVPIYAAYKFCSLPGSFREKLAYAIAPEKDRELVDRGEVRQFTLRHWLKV

Compound | IC50 [1] | inhibition [2] | inhibition [3] | inhibition [8] | further results
Fc1cccc(F)c1N1CCN(CCCn2nnnc2C(c2ccccc2)c2ccccc2)CC1 | > 10000 nM | – | – | – | –
Clc1cccc(N2CCN(CCCCOc3ccc4ccccc4c3)CC2)c1 | – | 63.7% | 27.5% | – | –
c1ccc(N2CCN(CCCOc3ccc4ccccc4c3)CC2)cc1 | – | 79.6% | 27% | – | –
c1ccc(C2CCN(CCCn3nnnc3C(c3ccccc3)c3ccccc3)CC2)cc1 | – | – | – | – | IC50 [4]: 90 nM; IC50 [5]: 510 nM; IC50 [6]: > 10000 nM
Clc1ccc(N2CCN(CCCCOc3ccc4ccccc4c3)CC2)c(Cl)c1 | 4320 nM | 67.7% | 51% | – | IC50 [7]: 9.74 µM
Fc1ccc(N2CCN(CCOc3ccc4ccccc4c3)CC2)cc1 | 2800 nM | 80.8% | 60.5% | 35.6% | IC50 [7]: 5.13 µM
Clc1ccc(N2CCN(CCOc3ccc4ccccc4c3)CC2)c(Cl)c1 | – | 47.3% | 61.4% | 48.5% | –
c1ccc(CC2CCN(CCCCOc3ccc4ccccc4c3)CC2)cc1 | – | 80.7% | 31.9% | – | –
CC(NC(C)(C)C)C(=O)c1cccc(Cl)c1 (stereo unspecified) | – | 61.5% | – | 78.3% | –
Brc1ccc(N2CCN(CCCOc3ccc4ccccc4c3)CC2)cc1 | 830 nM | 80% | 54.9% | – | IC50 [7]: 2.85 µM
c1ccc(N2CCN(CCCCOc3ccc4ccccc4c3)CC2)cc1 | – | 86.4% | 41.2% | – | –
Fc1ccc(C(OCCN2CCN(c3ccccn3)CC2)c2ccc(F)cc2)cc1 | 570 nM | – | – | – | –
Cc1cccc(C)c1N1CCN(CCCOc2ccc3ccccc3c2)CC1 | – | 86.5% | 35.1% | – | –
COc1ccccc1N1CCN(CCCCOc2ccc3ccccc3c2)CC1 | 5160 nM | 68% | 51.3% | – | IC50 [7]: 29.7 µM
COc1ccccc1N1CCN(CCCOc2ccc3ccccc3c2)CC1 | 1040 nM | 85.3% | 56.4% | – | IC50 [7]: 1.2 µM
Clc1cccc(N2CCN(CCOc3ccc4ccccc4c3)CC2)c1 | 1860 nM | 83.1% | 85.3% | inactive | IC50 [7]: 5.83 µM
FC(F)(F)c1ccc(N2CCN(CCOc3ccc4ccccc4c3)CC2)cc1 | – | 23.1% | 8.2% | 31.3% | –
Cc1cccc(C)c1N1CCN(CCCCOc2ccc3ccccc3c2)CC1 | – | 74.4% | 38.3% | – | –
Fc1ccc(N2CCN(CCCOc3ccc4ccccc4c3)CC2)cc1 | – | 23.3% | 45.4% | – | –
Brc1ccc(N2CCN(CCOc3ccc4ccccc4c3)CC2)cc1 | – | 52.8% | 9% | 19% | –
c1ccc(N2CCN(CCOc3ccc4ccccc4c3)CC2)nc1 | 1080 nM | 66% | 54% | inactive | IC50 [7]: 23.8 µM
c1ccc(N2CCN(CCCCOc3ccc4ccccc4c3)CC2)nc1 | – | 59% | 45.3% | – | –

Compound | IC50 [1] | inhibition [2] | inhibition [3] | inhibition [8] | further results
Clc1ccc(N2CCN(CCCOc3ccc4ccccc4c3)CC2)cc1 | – | 25.7% | 28.4% | – | –
c1ccc(CC2CCN(CCOc3ccc4ccccc4c3)CC2)cc1 | – | – | 12.1% | inactive | –
Clc1cccc(N2CCN(CCCOc3ccc4ccccc4c3)CC2)c1Cl | – | 45% | 37.5% | – | –
Clc1ccc(N2CCN(CCOc3ccc4ccccc4c3)CC2)cc1 | – | 28% | 20.1% | 2% | –
FC(F)(F)c1ccc(N2CCN(CCCCOc3ccc4ccccc4c3)CC2)cc1 | 680 nM | 68.3% | 59.2% | – | IC50 [7]: 20.5 µM
c1ccc(CC2CCN(CCCOc3ccc4ccccc4c3)CC2)cc1 | 990 nM | 92.2% | 51% | – | IC50 [7]: 2.54 µM
Fc1ccc(N2CCN(CCCCOc3ccc4ccccc4c3)CC2)cc1 | 3150 nM | 74.3% | 71% | – | IC50 [7]: 3.71 µM
COc1ccc(C(CN(C)C)C2(O)CCCCC2)cc1 (stereo unspecified) | – | – | – | – | inhibition [9]: 52.6%
Clc1ccc(N2CCN(CCCCOc3ccc4ccccc4c3)CC2)cc1 | – | 69.3% | 49% | – | –
c1ccc(N2CCN(CCCOc3ccc4ccccc4c3)CC2)nc1 | – | 68.7% | 46.2% | – | –
COc1ccccc1N1CCN(CCOc2ccc3ccccc3c2)CC1 | – | 21% | 48.7% | 19% | –
O=C(NCCCN1CCC(Cc2ccccc2)CC1)c1ccc2ccccc2c1 | – | – | – | – | IC50 [4]: > 10000 nM; IC50 [6]: 100 nM
O=C(NCCCN1CCN(c2cccc(Cl)c2Cl)CC1)c1ccc2ccccc2c1 | – | – | – | – | IC50 [10]: > 10 µM
c1ccc(N2CCN(CCOc3ccc4ccccc4c3)CC2)cc1 | – | 28% | 7.2% | 9% | –
Clc1cccc(N2CCN(CCOc3ccc4ccccc4c3)CC2)c1Cl | – | 20% | 26.7% | inactive | –
Brc1ccc(N2CCN(CCCCOc3ccc4ccccc4c3)CC2)cc1 | 10700 nM | 66.3% | 66.3% | – | IC50 [7]: 25.9 µM
c1cnc(N2CCN(CCOc3ccc4ccccc4c3)CC2)nc1 | – | – | 57% | inactive | –
Cc1cccc(C)c1N1CCN(CCOc2ccc3ccccc3c2)CC1 | – | 74.9% | 24.6% | 19% | –
c1cnc(N2CCN(CCCCOc3ccc4ccccc4c3)CC2)nc1 | – | 31% | 32% | – | –
Clc1cccc(N2CCN(CCCCOc3ccc4ccccc4c3)CC2)c1Cl | – | 60.7% | 36.8% | – | –
c1cnc(N2CCN(CCCOc3ccc4ccccc4c3)CC2)nc1 | – | 47.3% | 23.8% | – | –
